From PubChem
Sampled rows, rich in hits. Any-hit rate of the full collection: about 1.9%.
Rce1 inhib: blocks yeast Ras-converting enzyme; AID 2563; calls only; Q03530; yeast membranes, quenched prenylated peptide cleavage fluorescence; 290,000 tested, 0.27% active;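 active = fall in fluorescence gain of 50% or more versus controls, with final raw signal at or below 3038400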;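 note: plate controls were neutral control wells for no effect and wells lacking membranes for full effect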
Target sequence (Q03530 whole entry, looked up): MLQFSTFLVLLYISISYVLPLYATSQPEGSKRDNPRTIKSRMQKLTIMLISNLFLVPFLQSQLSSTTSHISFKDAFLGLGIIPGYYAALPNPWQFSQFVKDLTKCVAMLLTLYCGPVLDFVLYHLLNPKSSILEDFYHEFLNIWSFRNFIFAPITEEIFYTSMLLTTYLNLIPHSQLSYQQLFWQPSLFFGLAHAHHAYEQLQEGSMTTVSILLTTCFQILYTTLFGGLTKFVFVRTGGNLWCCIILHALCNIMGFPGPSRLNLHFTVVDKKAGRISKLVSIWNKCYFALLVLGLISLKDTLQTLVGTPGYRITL
NR1D1 modulator: modulates human Rev-erb alpha binding to DNA. P20393. Rev-erbα–FITC-DNA binding, fluorescence polarization, 90 min. activity, % at 10 µM. 370,000 tested, 0.79% active;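 active = activity above about 14%, limit read from the data; passing the limit was not always enough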;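 note: 0% = DMSO wells with 35 nM protein and 100% = DMSO wells with 750 nM protein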
CR mimetic SO: caloric restriction mimetics inhibiting age-related superoxide in yeast | 330,000 tested, 0.18% active | S. cerevisiae aged cells, superoxide DHE fluorescence; stronger effect = lower value | superoxide response (% of plate mean), % at 10 µM;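 active = superoxide response under a set limit, about three screen SD below normal, cut at about 65% in these data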;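 note: yeast aged for seven days with compound at 30 °C before DHE staining; 100% = average MFI of all compound-treated wells on the plate with controls excluded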
PG9 binder: PG9 antibody binding by small molecule; TR-FRET gp120-PG9 antibody binding; inhibition, % at 6.7 µM; 360,000 tested, 0.43% active; AID 624416; in the data active = inhibition above about 8.5%
MIN6 prolif: MIN6 beta-cell proliferation induction. 330,000 tested, 0.29% active. proliferation, % at 10 µM. MIN6 cells proliferation, ATPlite luminescence, 48 h; cells starved in 0.2% serum; 100% = growth in 10% serum. AID 2380;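 active = compounds whose signal lies at least 3.5 SD above the mean of all wells on their plate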;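 note: 0% = DMSO-treated cells in low-serum medium and 100% = 10% serum control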
UCH37 inh: inhibitors of human deubiquitinating enzyme UCH37; Q9Y5K5; purified proteasome/UCH37, Ub-AMC cleavage fluorescence; inhibition, % (concentration not given with the values); 330,000 tested, 0.33% active; AID 588478;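 active = mean inhibition over replicate wells above about 20%, limit read from the data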;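 note: 0% = compound-free wells with enzyme and 100% = wells lacking proteasome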
Target sequence (Q9Y5K5 whole entry, looked up): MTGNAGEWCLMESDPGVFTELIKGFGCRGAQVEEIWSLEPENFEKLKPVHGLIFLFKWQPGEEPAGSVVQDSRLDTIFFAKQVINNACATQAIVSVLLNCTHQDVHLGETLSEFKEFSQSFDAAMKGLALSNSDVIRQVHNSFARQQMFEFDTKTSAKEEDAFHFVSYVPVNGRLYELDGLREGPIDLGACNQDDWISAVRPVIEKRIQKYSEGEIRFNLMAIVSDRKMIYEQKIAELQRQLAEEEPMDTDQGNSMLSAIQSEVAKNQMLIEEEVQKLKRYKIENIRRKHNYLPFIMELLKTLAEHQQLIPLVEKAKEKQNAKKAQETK
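assay system = human UCH37 enzyme supplied as purified proteasome complex | amount = proteasome at 0.15 nM in the dispensed enzyme solution | schedule = 30 min compound-proteasome preincubation then 25 min substrate reaction, room temperature | measured by = fluorescence, ex 355 nm, em 460 nm | benchmarks = no-proteasome wells (full inhibition) and compound-free wells (no inhibition)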
Rev-erbA confirm: Rev-erb alpha (human) modulation, hit confirmation. shares compounds with NR1D1 modulator. Rev-erb alpha FITC-DNA binding, fluorescence polarization, 90 min. activation, % at 25 µM. 3,000 tested, 61% active. AID 1259319;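 active = activation at or above a set limit, or at least 3 SD above the negative control mean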;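 note: 0% = 35 nM protein with DMSO and 100% = 750 nM protein high control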
RORg counter: affects RORgamma DNA binding in a Rev-erb alpha counter-screen; shares compounds with NR1D1 modulator; purified RORgamma protein-FITC-DNA binding, fluorescence polarization; IC50, µM; 910 tested, 8% active;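 active = Compounds whose fitted half-maximal concentration for disrupting protein-DNA binding is below 10 micromolar; the record names Rev-erb in its text, so the target is in doubt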
* hit, by the source's call; i = inactive; / = not tested or not shown; ! = not active in a repeat.

SMILES	Rce1 inhib	NR1D1 modulator	CR mimetic SO	PG9 binder	MIN6 prolif	UCH37 inh	Rev-erbA confirm	others
CC(/C=C/C=C/c1ccccc1)=NNC(=O)C(O)c1ccccc1 (stereo not given)	/	/	/	/	/	4	/
O=C(Nc1ccc2oc(-c3ccc(F)cc3)nc2c1)c1ccccc1F	i	41*	99	6	-2	-11	25*
O=C(NNC(=O)C1CCCO1)c1ccc([N+](=O)[O-])cc1 (stereo not given)	i	0	130	-2	0	2	/
COc1ccc(C2CC(c3cccs3)=NN2C(=O)CSC2=NCCS2)cc1 (stereo not given)	i	14*	104	-3	1	-25	2
CCOC(=O)Cn1c(N2CCCCCC2)nc2c1c(=O)[nH]c(=O)n2C	i	-4	93	-1	3	3	/
O=C(NCc1nnnn1-c1ccc(F)cc1)c1ccc(S(=O)(=O)N2CCOCC2)cc1	/	1	/	0	/	/	/
Clc1ccccc1NN=Cc1ccc2c(c1)OCO2	/	/	/	/	/	3	/
COc1ccc(C=Nn2c(C)nnc2C)c(OC)c1OC	/	/	/	/	/	1	/
CCN(CC)C(=O)C1=C(C)NC(=S)NC1c1ccc(C)s1 (stereo not given)	i	1	104	-2	-1	2	/
O=C(NN=Cc1cc(Br)cs1)c1c[nH]c2ccccc12	/	/	/	/	/	4	/
Cc1cccc(N2CCN(c3ccc4cc(S(=O)(=O)N5CCCCC5)ccc4n3)CC2C)c1 (stereo not given)	i	78*	108	0	-4	-146	49*	RORg counter=>40
Cc1nc(N2CCN(c3ccccn3)CC2)c2c(C)c(C(=O)N3CCN(c4ccc(F)cc4)CC3)sc2n1	i	20*	104	-1	-3	2	7
O=C(CNC(=O)C1COc2ccccc2O1)NN=Cc1ccc(Br)cc1 (stereo not given)	/	/	/	/	/	1	/
CC(C(=O)Nc1cc([N+](=O)[O-])ccc1Cl)N1CCN(c2ccccc2)CC1 (stereo not given)	i	-9	103	0	-1	4	/
CCN(c1ccccc1C)S(=O)(=O)c1cc2c3c(c1)CCN3C(=O)CC2	i	-1	98	-1	-1	2	/
COC(=O)[C@]1(C)CCC[C@@]2(C)C3CC[C@@]4(C)C[C@]3(CCC21)CC(=O)N4C (stereo not given in full)	/	-3	155	-1	-3	1	/
CCOC(=O)Nc1ccc2c(COC(=O)CNS(=O)(=O)c3ccc(NC(C)=O)cc3)cc(=O)oc2c1	i	54*	92	6	1	-217	35*	RORg counter=>40
CCOC(=O)NC(=O)C(C#N)=NNc1cccc(Cl)c1	/	/	/	/	/	10	/
O=C(CCc1ccccc1)NC(=S)Nc1ccc2c(c1)C(=O)OC2	i	31*	103	8	-1	1	30*
Cc1c(C(=O)NN=Cc2ccncc2)nnn1-c1nonc1N	/	/	/	/	/	-2	/
COc1ccc(N(CC(=O)NN=Cc2ccco2)S(=O)(=O)c2ccccc2)cc1	/	/	/	/	/	4	/
C=CCSc1nc(N)c(C(=O)Nc2ccccc2OC)cc1C(=O)Nc1ccccc1	i	20*	101	3	0	-160	15
CCOCC(=O)Nc1c(C(=O)Nc2ccccc2OC)oc2ccccc12	i	47*	115	1	-2	-318	39*
Cc1cccc(NC(=O)/C(C#N)=C\c2ccc(C(=O)O)cc2)c1	i	-6	99	0	-2	2	/
Cn1c(SCC(=O)Nc2ccc(C(=O)O)cc2)nnc1-c1ccccn1	/	-3	/	/	/	/	/
SMILES	Rce1 inhib	NR1D1 modulator	CR mimetic SO	PG9 binder	MIN6 prolif	UCH37 inh	Rev-erbA confirm	others
COc1ccc(C(=O)CN2C(=O)NC3(CCCc4ccccc43)C2=O)c(OC)c1 (stereo not given)	i	23*	111	2	-3	3	10
Cc1c(NC(=O)c2ccc(N3CCCC3)c([N+](=O)[O-])c2)cccc1-c1nc2ccccc2s1	i	5	87	-1	-3	6	/
CNC(=S)N/N=C/c1ccc(-c2ccc(C(=O)O)cc2)o1	i	11	77	-7	-2	/	/
COc1cc(NC(=O)c2nccn2C)cc(C(=O)Nc2cccc(C(F)(F)F)c2)c1	i	19*!	101	-2	2	-1	15*
O=C(NCCN1CCOCC1)c1ccccc1Cl	i	-5	95	1	-2	-1	/
O=C(CSc1nnc(-c2ccc(S(=O)(=O)N3CCOCC3)cc2)o1)c1ccccc1F	i	21*	88	0	0	2	10
Cc1c(Cc2ccc3c(c2)OCO3)sc(NC(=O)c2ccc3ccccc3c2)c1C(N)=O	i	23*	100	0	-7	-77	2
O=C1c2ccccc2C(=O)N1CCC#Cc1ccc2cc(CCCO)oc(=O)c2c1	/	16*	108	1	-2	-18	0
CCOc1ccc(NC(=O)CCSc2ccc3ccccc3n2)cc1	i	82*	103	-1	0	6	46*	RORg counter=>40
CC(=NNC(=O)c1ccccc1)c1ccc(NC(=O)C(F)(F)F)cc1	/	/	/	/	/	2	/
COc1ccc(Cn2c(-c3ccc(C)cc3)nc3c(c(=O)c4ccccc4n3C)c2=O)cc1	i	27*	110	1	0	7	14
CCCCCCNC(=O)C(C#N)c1nc2ccccc2nc1N1CCOCC1 (stereo not given)	i	40*	102	-2	-4	0	34*	RORg counter=>40
Cc1onc(-c2ccccc2Cl)c1C(=O)Nc1nnc(-c2ccc(F)cc2)s1	i	2	125	-1	-4	-1	/
O=c1cnnc(NN=Cc2ccccn2)[nH]1	/	/	/	/	/	5	/
Cc1ccc(-c2nc(N)c3c(-c4ccc(C)cc4)nn(C(C)(C)C)c3n2)cc1	i	30*	110	1	1	4	-1
O=C(NN=Cc1ccco1)Nc1ccccc1	/	/	/	/	/	4	/
O=C(NN=Cc1ccc(Cl)cc1Cl)c1n[nH]c2c1CCCC2	/	/	/	/	/	7	/
Cc1ccc(NC(=O)c2ccc3nsnc3c2)c(Cl)c1	i	27*	89	-4	-6	-8	16
CSc1nc2ccc3nc(NC(=O)c4ccccc4)sc3c2s1	i	38*	107	1	0	-73	6
O=C(NN=Cc1cccc(OC(=O)N2CCOCC2)c1)c1cccs1	/	/	/	/	/	5	/
Oc1ccccc1C=NNC1=NCCCCC1	/	/	/	/	/	-55	/
CCCCN(Cc1ccccc1)S(=O)(=O)c1ccc2c(c1)n(C)c(=O)c(=O)n2C	i	45*	112	-1	-4	-26	10
CCc1cccc(C)c1NC(=O)c1cc(C)oc1C	i	-3	109	/	-1	0	/
